Results reported in ChEMBL document CHEMBL1144101, “Secobatzellines A and B, two new enzyme inhibitors from a deep-water Caribbean sponge of the genus Batzella” (J Nat Prod, 1999).
In brackets after ≈: the same amount, converted by molar mass.

Assays:
Caspase-3 = target: T1, Caspase-3 (Homo sapiens, UniProt P42574); assay: Inhibition of peptidase activity of CPP32
T1 sequence (P42574 whole entry): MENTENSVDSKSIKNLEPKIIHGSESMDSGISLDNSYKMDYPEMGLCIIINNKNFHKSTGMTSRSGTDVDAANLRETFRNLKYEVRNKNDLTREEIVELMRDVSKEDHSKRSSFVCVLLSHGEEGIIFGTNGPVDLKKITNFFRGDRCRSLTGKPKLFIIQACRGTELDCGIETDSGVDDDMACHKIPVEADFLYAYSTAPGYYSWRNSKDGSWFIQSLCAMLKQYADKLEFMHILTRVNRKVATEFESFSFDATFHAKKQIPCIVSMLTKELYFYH

A549 = assay: Cytotoxicity against human A549 cells; format: functional, cell-based
P388 = assay: Cytotoxicity against mouse P388 cells; format: functional, cell-based
[1] = Inhibition of bovine phosphatase activity of calcineurin by microtitre method; design: species or system Bos taurus
Outline: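 Bovine calcineurin assayed together with bovine calmodulin, using p-nitrophenyl phosphate as the phosphatase substrate.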

CC(=O)OCC(OC(C)=O)c1c[nH]c2c1C(=N)C(Cl)=C(N)C2=O (configuration not stated) [SECOBATZELLINE A DIACETATE]
IC50 (Caspase-3): 2.35 µM
IC50 (A549): 0.12 µg/mL
IC50 (P388): 0.01 µg/mL

N=C1C(Cl)=C(N)C(=O)c2[nH]cc(C(O)CO)c21 (configuration not stated) [SECOBATZELLINE A]
IC50 [1]: 0.55 µg/mL (≈ 2.15 µM)
IC50 (A549): 0.04 µg/mL (≈ 0.156 µM)
IC50 (P388): 0.06 µg/mL (≈ 0.235 µM)

CC(=O)OCC(OC(C)=O)c1c[nH]c2c1C(=O)C(Cl)=C(N)C2=O (configuration not stated) [SECOBATZELLINE B DIACETATE]
IC50 (Caspase-3): 25.8 µM
IC50 (A549): 4.68 µg/mL
IC50 (P388): 3.83 µg/mL

NC1=C(Cl)C(=O)c2c(C(O)CO)c[nH]c2C1=O (configuration not stated) [SECOBATZELLINE B]
IC50 [1]: 2.21 µg/mL (≈ 8.61 µM)
IC50 (A549): 2.86 µg/mL (≈ 11.1 µM)
IC50 (P388): 1.22 µg/mL (≈ 4.75 µM)
